In ChEMBL document CHEMBL1134250, “Inhibition of neuronal nitric oxide synthase by 7-methoxyindazole and related substituted indazoles” (Bioorg Med Chem Lett, 2001):

Legend:
Nitric oxide synthase 1 [1] = target: T1, Nitric oxide synthase 1 (Rattus norvegicus, UniProt P29476); assay: In vitro inhibitory concentration against rat cerebellar neuronal nitric oxide synthase
[2] = target: Nitric oxide synthase 1 (Rattus norvegicus) (UniProt P29476); assay: In vitro percent inhibition of rat cerebellar neuronal nitric oxide synthase at a concentration of 100 uM
Nitric oxide synthase 1 (Rattus norvegicus), sequence (P29476 whole entry): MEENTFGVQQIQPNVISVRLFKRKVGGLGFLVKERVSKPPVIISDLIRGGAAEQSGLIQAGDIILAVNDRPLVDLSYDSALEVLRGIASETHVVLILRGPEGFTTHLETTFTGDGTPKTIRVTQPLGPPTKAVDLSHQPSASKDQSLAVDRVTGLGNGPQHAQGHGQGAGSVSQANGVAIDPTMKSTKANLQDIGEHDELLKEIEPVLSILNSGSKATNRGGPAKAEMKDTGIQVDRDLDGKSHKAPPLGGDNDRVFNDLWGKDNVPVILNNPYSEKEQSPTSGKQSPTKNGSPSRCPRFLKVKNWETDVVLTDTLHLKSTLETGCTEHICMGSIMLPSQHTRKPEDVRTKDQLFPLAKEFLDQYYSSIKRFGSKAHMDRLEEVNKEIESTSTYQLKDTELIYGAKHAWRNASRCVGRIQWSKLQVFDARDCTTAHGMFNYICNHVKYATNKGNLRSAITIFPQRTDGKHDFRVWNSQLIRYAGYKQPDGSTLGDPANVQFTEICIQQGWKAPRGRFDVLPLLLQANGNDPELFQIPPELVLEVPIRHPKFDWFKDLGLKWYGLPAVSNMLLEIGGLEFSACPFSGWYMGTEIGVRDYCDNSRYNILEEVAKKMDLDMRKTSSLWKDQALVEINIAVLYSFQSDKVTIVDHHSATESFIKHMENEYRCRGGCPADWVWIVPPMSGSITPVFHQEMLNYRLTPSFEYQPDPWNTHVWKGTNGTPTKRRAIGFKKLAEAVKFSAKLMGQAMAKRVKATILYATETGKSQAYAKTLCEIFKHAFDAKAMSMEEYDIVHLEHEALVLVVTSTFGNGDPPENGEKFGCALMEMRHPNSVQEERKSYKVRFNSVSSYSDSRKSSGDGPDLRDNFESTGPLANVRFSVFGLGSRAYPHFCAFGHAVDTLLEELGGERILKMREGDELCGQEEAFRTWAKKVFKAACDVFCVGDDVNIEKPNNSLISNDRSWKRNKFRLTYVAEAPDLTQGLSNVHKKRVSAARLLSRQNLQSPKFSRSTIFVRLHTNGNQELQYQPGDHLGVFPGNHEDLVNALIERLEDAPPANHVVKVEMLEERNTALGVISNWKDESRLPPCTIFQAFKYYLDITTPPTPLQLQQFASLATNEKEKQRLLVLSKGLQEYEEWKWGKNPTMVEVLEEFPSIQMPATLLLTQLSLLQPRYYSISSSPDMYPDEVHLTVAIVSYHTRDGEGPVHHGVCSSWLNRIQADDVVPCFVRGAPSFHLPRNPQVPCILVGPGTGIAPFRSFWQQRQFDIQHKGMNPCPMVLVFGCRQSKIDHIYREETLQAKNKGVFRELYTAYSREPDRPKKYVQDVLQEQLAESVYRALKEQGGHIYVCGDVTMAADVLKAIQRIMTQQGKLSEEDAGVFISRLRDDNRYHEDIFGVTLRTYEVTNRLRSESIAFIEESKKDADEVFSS
In short: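 Rat cerebellar homogenate nNOS, assayed as L-[3H]arginine to L-[3H]citrulline conversion (1 mM CaCl2, 200 μM β-NADPH, 0.88 μM L-arginine, 0.12 µM L-[3H]arginine, 15 min, 37 °C). Compound at 100 µM in ethanol or DMSO vehicle. Result given as % inhibition.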

Nitric oxide synthase 1 [3] = target: T1, Nitric oxide synthase 1; assay: In vitro inhibitory concentration against rat cerebellar neuronal nitric oxide synthase; No effect
In short: (§1)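 Rat cerebellum homogenate nNOS. L-[3H]arginine to L-[3H]citrulline conversion with 1 mM CaCl2, 200 μM β-NADPH, 0.88 μM L-arginine and 0.12 µM L-[3H]arginine, 15 min at 37 °C. Vehicle ethanol or DMSO 0.4–0.8%. IC50 from inhibition curves at 0.1, 1, 10 and 100 µM. Mean ± SEM, 1–6 experiments.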

Mus musculus [4] = assay: Antinociceptive activity in Writhing test in mice(ip) at a dose of 15 mg/kg (p<0.001)
Nitric oxide synthase 1 [5] = target: T1, Nitric oxide synthase 1; assay: In vitro inhibitory concentration against rat cerebellar neuronal nitric oxide synthase; no effect; in short: as §1
[6] = target: Nitric oxide synthase 1 (Rattus norvegicus) (UniProt P29476); assay: Ex vivo inhibition of rat cerebellar neuronal nitric oxide synthase after intraperitoneal administration in rats.; assay type: functional, organism-based; details: concentration not given here
In short: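 Rats, n=6, received 50 mg/kg ip in arachis oil. Cerebellum removed 30 min later. nNOS activity measured ex vivo as L-[3H]arginine to L-[3H]citrulline conversion. Expressed as % inhibition.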

Mus musculus [7] = assay: Antinociceptive activity in Writhing test in mice(ip) at a dose of 50 mg/kg (p<0.001); assay type: functional
Mus musculus [8] = assay: Antinociceptive activity in Writhing test in mice(ip) at a dose of 25 mg/kg (p<0.05); assay type: functional
Mus musculus [9] = assay: Antinociceptive activity in Writhing test in mice(ip) at a dose of 10 mg/kg (p<0.05); assay type: functional
Mus musculus [10] = assay: Effect of l-Arginine on Antinociceptive activity in mice(ip) at a dose of 50 mg/kg (p<0.05); assay type: functional

T1 sequence (P29476 whole entry): as above

IC50 (Nitric oxide synthase 1 [1]) | inhibition [2] | SMILES | other results
> 100 µM | 30% | COc1cccc2[nH]ncc12 | –
> 100 µM | – | Cc1ccc2cn[nH]c2c1 | –
– | 0% | COc1ccc2c[nH]nc2c1 | IC50 (Nitric oxide synthase 1 [3]): Not Active
– | – | CC(=O)Oc1ccccc1C(=O)O [ASPIRIN] | No. of writhes (Mus musculus [4]): 3.5
75 µM | – | Brc1ccc2[nH]ncc2c1 | –
> 100 µM | 25% | COc1ccc2[nH]ncc2c1 | –
– | 0% | COc1cccc2c(I)[nH]nc12 | IC50 (Nitric oxide synthase 1 [5]): Not Active
> 100 µM | – | Fc1ccc2[nH]ncc2c1 | –
100 µM | 50% | CCOc1cccc2c[nH]nc12 | –
28 µM | – | Clc1ccc2cn[nH]c2c1 | –
– | – | O=[N+]([O-])c1cccc2cn[nH]c12 [7-NITROINDAZOLE] | inhibition [6]: 92%; No. of writhes (Mus musculus [7]): 6.2
– | 0% | c1ccc(COc2cccc3c[nH]nc23)cc1 | IC50 (Nitric oxide synthase 1 [5]): Not Active
> 100 µM | 7% | Oc1cccc2cn[nH]c12 | –
30 µM | – | FC(F)(F)c1ccccc1-n1ccnc1 | inhibition [6]: 45%

SMILES | IC50 (Nitric oxide synthase 1 [1]) | inhibition [2] | other results
COc1cccc2c[nH]nc12 | 6.3 µM | 80% | No. of writhes (Mus musculus [8]): 12.2; No. of writhes (Mus musculus [7]): 4.7; No. of writhes (Mus musculus [9]): 15.4; No. of writhes (Mus musculus [10]): 10.6
